Source: paper PMC11301096 (iScience, 2024)
No end group written: not given here. *: point of attachment. Biotin = O=C1N[C@H]2[C@H](CS[C@H]2CCCCC(=O)*)N1

Tests used:
[1] = In vivo xenograft model, toxicity read-outs; design: species or system BALB/c-Nude mice; details: BO1 4.57 mg/kg intraperitoneally every other day, two weeks, n = 6
Procedure, shortened: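 Four-week-old male nude mice acclimatised 7 days, then implanted subcutaneously with 2×10^6 Hep 3B cells; randomised into two groups of 6. Once tumours reached 100 mm3, given 200 μL saline or test compound intraperitoneally every other day, with weighing and tumour measurement. Killed after two weeks; serum taken for ALT, AST and creatinine.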

[2] = test system: L-O2 cells; assay: Hoechst 33258 staining; assay type: cell-based, human; details: 20 μM BO1, 48 h
Procedure, shortened: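 Seeded at 4×10^4 cells/well for 24 h, then treated 48 h. Fixed in 4% tissue fixative for 15 min and stained with Hoechst 33258 for 5 min. Washed twice with PBS; nuclei viewed by fluorescence microscopy.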

[3] = test system: Huh7 cells; assay: CCK-8 proliferative activity; assay type: cell-based, human; details: read-out: IC50, proliferation; CCK-8, 48 h, mean of n = 3
Procedure, shortened: (§1)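 Cells grown in DMEM with 10% FBS and 1% antibiotics at 37°C, 5% CO2; log-phase cells used. Seeded at 4×10^3/well for 24 h, then exposed to graded doses of test compound (DMSO stock) for 48 h. CCK-8 reagent added for 1–2 h in the dark; absorbance read at 450 nm. Three independent experiments.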

[4] = test system: human normal hepatocyte L-O2; assay: CCK-8 proliferative activity; assay type: cell-based; details: 10 μM and 20 μM BO1, CCK-8, 48 h
Procedure, shortened: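 Normal hepatocytes seeded at 4×10^3/well and incubated 24 h, then exposed to test compound for 48 h. CCK-8 reagent added for 1–2 h protected from light; absorbance measured at 450 nm. Three independent experiments.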

[5] = test system: L-O2 cells; assay: Cell cycle analysis by flow cytometry; assay type: cell-based, human; details: 20 μM BO1, 48 h
Procedure, shortened: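 Cells (5×10^5 per 100 mm dish) attached for 24 h, then exposed to test compound for 48 h. Cell pellets fixed in 70% ethanol for 4 h and washed twice with PBS. Stained with a DNA-content quantitation kit; cell-cycle distribution read by flow cytometry.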

[6] = test system: Hep 3B cells; assay: CCK-8 proliferative activity; assay type: cell-based, human; details: read-out: IC50, proliferation; CCK-8, 48 h, mean of n = 3
Procedure, shortened: as §1

[7] = molecular target: HSP90A (Homo sapiens, UniProt P07900); assay: Biotinylated pull-down with western blot; assay type: binding; details: compared to samples extracted with IgG; cell extracts, 4°C, 12 h
Procedure, shortened: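 Bead-bound biotin-labelled test compound (4°C, 3 h) rotated with cell extracts at 4°C for 12 h. Beads washed in ice-cold NT2 buffer (4°C, 5 min), then four more washes. Bound proteins eluted with protein elution buffer plus DTT at 37°C for 2 h. Eluates analysed by LC-MS and western blot, with an IgG pull-down as negative control.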

| Substance | histopathological examination of major organs (heart, liver, spleen, and kidney), H&E [1] | serum alanine aminotransferase (ALT) activity [1] | serum aspartate aminotransferase (AST) activity [1] | serum creatinine (CREA) activity [1] | nuclear fluorescence staining [2] | IC50 [3] [µM] | activity of normal hepatocytes (proliferative activity) [4] | cell cycle progression [5] | IC50 [6] [µM] | HSP90A in samples pulled by bio-BO1 (western blot) [7] |
| --- | --- | --- | --- | --- | --- | --- | --- | --- | --- | --- |
| GIGSAILSAGKSIIKGLAKGLAEHF-NH2 [BO1, Bombinin-BO1] | normal findings | comparable to those of control mice | comparable to those of control mice | comparable to those of control mice | no significant changes | 24.9 | no significant change | not significantly affected | 15.2 | – |
| bio-BO1: Biotin-labeled BO1 (Biotin-GIGSAILSAGKSIIKGLAKGLAEHF-NH2; SMILES CC[C@H](C)[C@H](NC(=O)CNC(=O)CCCC[C@@H]1SC[C@@H]2NC(=O)N[C@@H]21)C(=O)NCC(=O)N[C@@H](CO)C(=O)N[C@@H](C)C(=O)N[C@H](C(=O)N[C@@H](CC(C)C)C(=O)N[C@@H](CO)C(=O)N[C@@H](C)C(=O)NCC(=O)N[C@@H](CCCCN)C(=O)N[C@@H](CO)C(=O)N[C@H](C(=O)N[C@H](C(=O)N[C@@H](CCCCN)C(=O)NCC(=O)N[C@@H](CC(C)C)C(=O)N[C@@H](C)C(=O)N[C@@H](CCCCN)C(=O)NCC(=O)N[C@@H](CC(C)C)C(=O)N[C@@H](C)C(=O)N[C@@H](CCC(=O)O)C(=O)N[C@@H](Cc1c[nH]cn1)C(=O)N[C@@H](Cc1ccccc1)C(N)=O)[C@@H](C)CC)[C@@H](C)CC)[C@@H](C)CC) | – | – | – | – | – | – | – | – | – | significantly detected |
